Data on 1 molecule can be found in ChEMBL document CHEMBL4000163, “Pyrazole derived ultra-short antimicrobial peptidomimetics with potent anti-biofilm activity” (Eur J Med Chem, 2017).

A short description of data set [1]: Therapeutic index, ratio of MHC for sheep RBC to geometric mean of MICs for four bacterial strains.
Data set [2] can be described thus: Therapeutic index, ratio of MHC for sheep RBC to MIC for Staphylococcus aureus KCTC 1621.
Data set [3] deals with Staphylococcus aureus. Briefly: Potency index, ratio of melittin MIC100 to compound MIC100 for methicillin resistant Staphylococcus aureus CCARM 3090. Format: functional.
Data set [4] concerns RAW264.7. Briefly: Cytotoxicity against mouse RAW264.7 cells up to 32 ug/mL after 2 days by MTT assay. Conditions: raw264.7, 48 h. Format: cell-based. Put shortly:
(§1)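 Cells in DMEM with 10% FBS seeded at 2×10^4 cells/well and incubated 24 h at 37 °C, 5% CO₂. Serial 2-fold peptide dilutions were added for 2 days, then MTT for 4 h. Formazan was dissolved in 20% SDS/0.01 M HCl and read at 570 nm. Survival is expressed as a percentage of untreated cells.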
(Tetrazolium assays rely on reduction of a dye to a coloured formazan, in cell work by metabolically active cells.)

The subject of data set [5] is Staphylococcus aureus. Briefly: Potency index, ratio of melittin MIC100 to compound MIC100 for Staphylococcus aureus KCTC 1621. Format: functional.
Data set [6] concerns RAW264.7. The data set can be described thus: Antiinflammatory activity in mouse RAW264.7 cells assessed as inhibition of LPS-induced nitric oxide production after 24 hrs by Griess method. The class given is functional, cell-based. The method in brief:
(§2)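 RAW264.7 macrophages (5×10^5 cells/mL) stimulated with LPS (20 ng/mL), with or without peptide, for 24 h. Supernatants were mixed 1:1 with Griess reagent (1% sulfanilamide, 0.1% naphthylethylenediamine, 2% phosphoric acid) for 10 min at room temperature, read at 540 nm, and quantified against an NaNO₂ standard curve. Mean ± SEM of technical triplicates, ANOVA with Bonferroni post-test.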
For orientation: Nitrite, measured by Griess reagent, commonly stands in for NO production.

For data set [7], the system named is Pseudomonas aeruginosa. Briefly: Antimicrobial activity against Pseudomonas aeruginosa KCTC 1637 incubated for 18 to 20 hrs by broth microdilution assay. Format: functional. The following applies: read-out: MIC100. The method in brief:
(§3)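 Broth microdilution in 1% peptone. Inoculum was 2 × 10⁶ CFU/mL mixed 1:1 with serial 2-fold peptide dilutions and incubated 18–20 h at 37 °C. Growth was read as absorbance at 600 nm; MIC is the lowest peptide concentration giving 100% growth inhibition.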

For data set [8], the system named is Staphylococcus aureus. The data set can be described thus: Potency index, ratio of melittin MIC100 to compound MIC100 for methicillin resistant Staphylococcus aureus CCARM 3095. Format: functional.
For data set [9], the system named is RAW264.7. Briefly: Antiinflammatory activity in mouse RAW264.7 cells assessed as inhibition of LPS-induced nitric oxide production at 16 ug/mL after 24 hrs by Griess method. The class given is functional. The following applies: RAW264.7, 24 h. The method in brief: as §2
In another data set the test system is NIH3T3. The data set can be described thus: Cytotoxicity against mouse NIH/3T3 cells up to 64 ug/mL after 2 days by MTT assay. Format: cell-based. Conditions: nih3t3, 48 h. The method in brief:
as §1

The subject of data set [10] is Staphylococcus aureus. The data set can be described thus: Potency index, ratio of LL-37 MIC100 to compound MIC100 for Staphylococcus aureus KCTC 1621. Format: functional.
The test system of data set [11] is Escherichia coli. Briefly: Antimicrobial activity against Escherichia coli KCTC 1682 incubated for 18 to 20 hrs by broth microdilution assay. The following applies: read-out: MIC100. Format: functional. Put shortly: as §3
(Dilution methods test growth across graded concentrations, often in twofold steps.)

The test system of data set [12] is Escherichia coli. Briefly: Induction of inner membrane permeabilisation in Escherichia coli ML-35 assessed as ONPG hydrolysis up to 30 ug/ml by beta-galactosidase enzyme coupled spectrophotometric analysis. The class given is functional. The method in brief: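 E. coli ML-35 (constitutive cytoplasmic β-galactosidase, lactose permease-deficient) washed and resuspended to OD600 0.5 in 10 mM sodium phosphate pH 7.4, 100 mM NaCl, with 1.5 mM ONPG. o-Nitrophenol release tracked spectrophotometrically over time after peptide addition at various concentrations.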

Data set [13] deals with Escherichia coli. The data set can be described thus: Antimicrobial activity against Escherichia coli KCTC 1682 in presence of MgCl2. The class given is functional. Put shortly: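 MIC in LB medium with added 150 mM NaCl, 1 mM MgCl₂ or 2.5 mM CaCl₂. Inoculum of 2 × 10⁶ CFU/mL with peptide. Otherwise as the broth microdilution MIC assay; MIC is the lowest concentration giving 100% growth inhibition.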

The subject of data set [14] is Staphylococcus aureus. The data set can be described thus: Antibacterial activity against methicillin resistant Staphylococcus aureus CCARM 3089 after 18 to 20 hrs by broth microdilution assay. Format: functional. The following applies: read-out: MIC100. The method in brief:
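Broth microdilution in 1% peptone: bacteria at 2 × 10⁶ CFU/mL mixed 1:1 with serial 2-fold peptide dilutions, 18-20 h at 37 °C; growth read as absorbance at 600 nm. MIC taken as lowest concentration giving 100% growth inhibition.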

The test system of data set [15] is Pseudomonas aeruginosa. Briefly: Antibiofilm activity against multidrug-resistant Pseudomonas aeruginosa CCARM 2095 after 24 hrs by crystal violet staining based method. Format: functional. The following applies: CCARM 2095, 24 h. The method in brief: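 MDRPA 2095 (1×10^6 cfu/mL) in MHB with 0.2% glucose, 24 h at 37 °C with or without peptide (2-fold dilutions, 1-64 µg/mL), six wells each. Wells washed with PBS, methanol-fixed, stained with 0.1% crystal violet 5 min, stain resolubilized in 95% ethanol, absorbance at 600 nm.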

For data set [16], the system named is Escherichia coli. Briefly: Antimicrobial activity against Escherichia coli KCTC 1682 using 4 hrs trypsin incubated compound measured after overnight incubation by radial diffusion assay. Format: functional. Put shortly: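 Radial diffusion: mid-log cells (2×10^6 CFU/ml in LB) in 0.7% agarose. Peptide stock (10 mg/mL) added to trypsin in PBS (0.2 µg/mL), 4 h at 37 °C, stopped by liquid-nitrogen freezing; 10 µL on paper discs on the plates, overnight at 37 °C. Clearance-zone diameters measured.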

SMILES strings stand for the structures. Converted amounts (≈) assume the structure as drawn. The source made the active and inactive calls. The calls are words filed in the database; no cut-off is given here.

Consider `N=C(N)NCCC[C@H](NC(=O)c1nn(CCc2cccc3ccccc23)cc1NC(=O)[C@H](CCCNC(=N)N)NC(=O)c1nn(CCc2cccc3ccccc23)cc1N)C(N)=O`, for which the TI in [1] and in data set [2] was 53.9 in each case. Further, the Ratio in the data set with Staphylococcus aureus [3] is 2 - 4; in the data set on Staphylococcus aureus [5], 4; in the data set with Staphylococcus aureus [8], 2 - 4; in the data set on Staphylococcus aureus [10], 8. The Activity result in the data set on RAW264.7 [4] and in the data set with NIH3T3 was “Non-Toxic” throughout. The inhibition entry with RAW264.7 [6] was “Dose-dependent effect”. Besides, the MIC with Pseudomonas aeruginosa [7] came to 8 µg/mL (≈ 9.35 µM); in the data set on Escherichia coli [11] it was 32 µg/mL (≈ 37.4 µM); with Escherichia coli [13], 32 µg/mL; in the data set on Staphylococcus aureus [14] it was 8 µg/mL (≈ 9.35 µM). In the data set on RAW264.7 [9], the inhibition at 16 µg/mL was over 85%. The outcome in the data set on Escherichia coli [12] and in the data set with Escherichia coli [16] was Active. The 90% effect level in the data set with Pseudomonas aeruginosa [15] (IC90) was put at 16 µg/mL (≈ 18.7 µM).

A word on the inhibition: it is the share of the control response that was lost under treatment. Usually IC90 stands for the concentration at which the effect reaches the 90% level. Read a high IC90 as weaker potency.
